{"source": "ChEMBL document CHEMBL1129413", "about": "“Synthesis and selective monoamine oxidase B-inhibiting properties of 1-methyl-1,2,3,6-tetrahydropyrid-4-yl carbamate derivatives: potential prodrugs of (R)- and (S)-nordeprenyl” (J Med Chem, 1996)", "key": {"Monoamine oxidase [1]": {"target": "T1, Monoamine oxidase (Mus musculus, UniProt Q8BW75+Q64133)", "T1 sequence (Q8BW75 whole entry)": "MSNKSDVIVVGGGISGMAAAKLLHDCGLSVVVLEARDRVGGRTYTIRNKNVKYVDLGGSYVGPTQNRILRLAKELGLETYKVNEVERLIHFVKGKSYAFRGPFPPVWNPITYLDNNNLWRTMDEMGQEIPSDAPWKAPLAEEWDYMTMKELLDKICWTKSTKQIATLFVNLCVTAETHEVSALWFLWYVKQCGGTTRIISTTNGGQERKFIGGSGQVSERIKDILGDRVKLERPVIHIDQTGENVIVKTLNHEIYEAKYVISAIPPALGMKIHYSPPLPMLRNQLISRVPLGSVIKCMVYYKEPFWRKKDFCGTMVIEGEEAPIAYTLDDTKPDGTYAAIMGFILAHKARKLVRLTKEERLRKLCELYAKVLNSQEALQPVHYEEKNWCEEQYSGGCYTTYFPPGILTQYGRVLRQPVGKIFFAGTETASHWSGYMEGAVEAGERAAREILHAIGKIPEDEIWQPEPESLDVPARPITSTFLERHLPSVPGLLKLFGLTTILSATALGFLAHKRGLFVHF", "T1 sequence (Q64133 whole entry)": "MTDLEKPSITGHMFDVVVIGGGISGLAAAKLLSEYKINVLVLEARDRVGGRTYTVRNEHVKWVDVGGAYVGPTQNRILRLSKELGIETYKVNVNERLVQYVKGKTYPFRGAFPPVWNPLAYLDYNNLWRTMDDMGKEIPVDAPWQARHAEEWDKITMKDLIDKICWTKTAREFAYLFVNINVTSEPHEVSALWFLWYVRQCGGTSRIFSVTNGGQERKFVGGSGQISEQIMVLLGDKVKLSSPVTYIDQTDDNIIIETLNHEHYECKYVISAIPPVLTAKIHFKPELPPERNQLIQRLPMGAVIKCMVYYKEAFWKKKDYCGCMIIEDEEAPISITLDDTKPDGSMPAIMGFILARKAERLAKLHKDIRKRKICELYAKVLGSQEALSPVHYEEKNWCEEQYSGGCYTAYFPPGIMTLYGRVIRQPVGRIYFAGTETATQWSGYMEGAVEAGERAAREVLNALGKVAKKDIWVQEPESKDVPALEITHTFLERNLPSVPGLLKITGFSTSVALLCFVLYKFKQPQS", "assay": "The ability (25 umol/kg/day) to inactivate monoamine oxidase (MAO) was tested on brain mitochondrial membranes of mice, for 3 days", "assay_type": "functional", "details": "72 h"}, "[2]": {"assay": "Residual activity was obtained", "assay_type": "functional"}, "[3]": {"assay": "Ratio of activities of MAO-B / MAO-A", "assay_type": "functional"}, "[4]": {"target": "T2, Amine oxidase [flavin-containing] B (Mus musculus, UniProt Q8BW75)", "T2 sequence (Q8BW75 whole entry)": "T1 sequence (Q8BW75 whole entry)", "assay": "The ability (124 umol/kg/day) to inactivate monoamine oxidaseB (MAO-B) was tested on brain mitochondrial membranes of mice for 3 day", "details": "72 h"}, "[5]": {"target": "T3, Amine oxidase [flavin-containing] A (Mus musculus, UniProt Q64133)", "T3 sequence (Q64133 whole entry)": "T1 sequence (Q64133 whole entry)", "assay": "The ability (124 umol/kg/day) to inactivate monoamine oxidase A(MAO-A) was tested on brain mitochondrial membranes of mice, for 3 day", "details": "72 h"}, "[6]": {"target": "T2, Amine oxidase [flavin-containing] B", "assay": "The ability (25 umol/kg/day) to inactivate monoamine oxidase B (MAO-B) was tested on brain mitochondrial membranes of mice, for 3 day", "assay_type": "functional", "details": "72 h"}, "[7]": {"target": "T3, Amine oxidase [flavin-containing] A", "assay": "The ability (25 umol/kg/day) to inactivate monoamine oxidase A(MAO-A) was tested on brain mitochondrial membranes of mice, for 3 day", "assay_type": "functional", "details": "72 h"}, "[8]": {"target": "T2, Amine oxidase [flavin-containing] B", "assay": "The ability of the compound(25 umol/kg/day) to inactivate monoamine oxidase B (MAO-B) was tested on brain mitochondrial membranes of mice, for 3 day.", "assay_type": "functional", "details": "72 h", "procedure,_shortened": "(§1)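 Male ICR mice (25-35 g), 25 µmol/kg/day ip in sterile saline for 3 days, n = 3; killed day 4, 24 h after last dose. Whole-brain mitochondria isolated by differential centrifugation, lysed in ice-cold water, membranes in 10 mM phosphate pH 7.4. Membranes preincubated 30 min at 37 °C with buffer (total), 3 × 10^-8 M clorgyline (MAO-B), 3 × 10^-7 M deprenyl (MAO-A), or both (residual).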"}, "Monoamine oxidase [9]": {"target": "T1, Monoamine oxidase", "assay": "The ability of the compound(25 umol/kg/day) to inactivate monoamine oxidase (MAO) was tested on brain mitochondrial membranes of mice, for 3 days.", "assay_type": "functional", "details": "72 h", "procedure,_shortened": "as §1"}, "[10]": {"target": "T3, Amine oxidase [flavin-containing] A", "assay": "The ability of the compound(25 umol/kg/day) to inactivate monoamine oxidase A(MAO-A) was tested on brain mitochondrial membranes of mice, for 3 day.", "assay_type": "functional", "details": "72 h", "procedure,_shortened": "as §1"}, "[11]": {"assay": "Residual activity was obtained.", "assay_type": "functional", "procedure,_shortened": "as §1"}}, "note": "“And” between values parts separate entries of the source, which are not always exact repeats. Equal values may be shown once.", "data": [{"molecule": "C#CCN(C(=O)OC1=CCN(C)CC1)[C@H](C)Cc1ccccc1", "values": [{"measurement": "Activity", "setting": "Monoamine oxidase [1]", "value": 1.36, "unit": "nmol/min/mg"}, {"measurement": "Activity", "setting": "[2]", "value": 0.45, "unit": "nmol/min/mg"}, {"measurement": "Ratio", "setting": "[3]", "value": 0.63}, {"measurement": "Activity", "setting": "[4]", "value": 0.78, "unit": "nmol/min/mg"}, {"measurement": "Activity", "setting": "[5]", "value": 1.1, "unit": "nmol/min/mg"}]}, {"molecule": "C#CCN(C(=O)OC1=CCN(C)CC1)[C@@H](C)Cc1ccccc1", "values": [{"measurement": "Activity", "setting": "[6]", "value": 3.35, "unit": "nmol/min/mg"}, {"measurement": "Activity", "setting": "[7]", "value": 0.76, "unit": "nmol/min/mg"}, {"measurement": "Activity", "setting": "Monoamine oxidase [1]", "value": 3.75, "unit": "nmol/min/mg"}, {"measurement": "Activity", "setting": "[2]", "value": 0.2, "unit": "nmol/min/mg"}, {"measurement": "Ratio", "setting": "[3]", "value": 4.4}]}, {"molecule": "C#CCN[C@H](C)Cc1ccccc1", "note": "[RNORDEPRENYL]", "values": [{"measurement": "Activity", "setting": "[8]", "value": 0.68, "unit": "nM"}, {"measurement": "Activity", "setting": "Monoamine oxidase [9]", "value": 1.31, "unit": "nM"}, {"measurement": "Activity", "setting": "[10]", "value": 1.07, "unit": "nM"}, {"measurement": "Residual activity", "setting": "[11]", "value": 0.46, "unit": "nM"}, {"measurement": "Ratio", "setting": "[3]", "value": 0.71}]}, {"molecule": "C#CCN(C)[C@H](C)Cc1ccccc1", "note": "[SELEGILINE]", "values": [{"measurement": "Activity", "setting": "[8]", "value": "0.46 nM and 0.7 nM"}, {"measurement": "Activity", "setting": "Monoamine oxidase [9]", "value": "0.84 nM and 1.36 nM"}, {"measurement": "Activity", "setting": "[10]", "value": "0.64 nM and 1.06 nM"}, {"measurement": "Residual activity", "setting": "[11]", "value": "0.24 nM and 0.44 nM"}, {"measurement": "Ratio", "setting": "[3]", "value": "0.72 and 0.66"}]}]}
